Common to all, as to format: functional
Assay [1] relates to HeLa. The experiment in a line: Cell cycle arrest in human HeLa cells assessed as subG1 phase accumulation at 50 uM after 24 hrs by FACS. In short, it runs like this: (§1)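 HeLa cells seeded 5 × 10^5 per dish 48 h ahead in DMEM with 10% FCS, then exposed to compound for 24 h (DMSO 0.1% final). Adherent and floating cells pooled, fixed in PBS-MeOH (1:2) at 4 °C for at least 18 h, and stained with PI (50 µg/mL) plus RNase A for 30 min at room temperature. Flow cytometry at 488 nm excitation, doublets gated out; phase percentages taken from DNA histograms.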
For orientation: In flow cytometry, cells or beads pass a laser one at a time.

Assay [2] has as its system HeLa. The experiment in a line: Cell cycle arrest in human HeLa cells assessed as subG1 phase accumulation at 100 uM after 24 hrs by FACS. Summed up: as §1
In assay [3] the test system is HeLa. The experiment in a line: Induction of apoptosis in human HeLa cells assessed as increase in intracellular hydrogen peroxide level at 100 uM after 1 hr by FACS relative to untreated control. Summed up:
(§2)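 HeLa cells at 80% confluence were refed and exposed to 100 µM for 1, 3 or 24 h. They were loaded with 10 µM DCFH-DA for 30 min in the dark, trypsinized and resuspended in PBS. DCF fluorescence was measured by flow cytometry and expressed as fold versus untreated cells. At least three experiments.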

The test system of assay [4] is HeLa. The experiment in a line: Induction of apoptosis in human HeLa cells assessed as increase in intracellular peroxide level at 100 uM after 24 hrs by FACS relative to untreated control. Summed up: as §2
In assay [5] the test system is HeLa. The experiment in a line: Induction of apoptosis in human HeLa cells assessed as number of cells with decreased mitochondrial membrane potential at 100 uM after 1 hr by measuring rhodamine 123 fluorescence intensity. Further details: scale not given: the % may be the effect or the level left. In short, it runs like this:
(§3)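 Cells in DMEM/10% FCS, medium renewed at 80% confluence, then 100 µM agent (0.1% DMSO final) for 1–24 h. Stained with 5 µM rhodamine 123 for 30 min in the dark, washed, trypsinized and resuspended in PBS; flow cytometry, percentage of cells with weak rhodamine 123 staining (reduced ΔΨm); at least three experiments, representative shown.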

The test system of assay [6] is HeLa. The experiment in a line: Induction of apoptosis in human HeLa cells assessed as number of cells with decreased mitochondrial membrane potential at 100 uM after 3 hrs by measuring rhodamine 123 fluorescence intensity. Further details: scale not given: the % may be the effect or the level left. In short, it runs like this: as §3
For assay [7], the system named is HeLa. The experiment in a line: Induction of apoptosis in human HeLa cells assessed as number of cells with decreased mitochondrial membrane potential at 100 uM after 6 hrs by measuring rhodamine 123 fluorescence intensity. Further details: scale not given: the % may be the effect or the level left. Summed up:
as §3

Assay [8] has as its system HeLa. The experiment in a line: Induction of apoptosis in human HeLa cells assessed as number of cells with decreased mitochondrial membrane potential at 100 uM after 9 hrs by measuring rhodamine 123 fluorescence intensity. Further details: scale not given: the % may be the effect or the level left. In short, it runs like this: as §3
Assay [9] deals with HeLa. The experiment in a line: Induction of apoptosis in human HeLa cells assessed as increase caspase 3/7 activities at 100 uM after 3 hrs by FACS relative to control. Summed up: (§4)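 After 3–24 h exposure at 100 µM, HeLa cells were trypsinized. 1 × 10^6 cells in DMEM were mixed 1:1 with Z-DEVD-R110 substrate reagent and incubated 1 h at 37 °C, then washed. Released R110 read per cell by flow cytometry (ex 488/em 520 nm) and expressed as fold over untreated cells. At least three runs.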

Assay [10] concerns HeLa. The experiment in a line: Induction of apoptosis in human HeLa cells assessed as increase caspase 3/7 activities at 100 uM after 9 hrs by FACS relative to control. In short, it runs like this:
as §4

The test system of assay [11] is HeLa. The experiment in a line: Induction of apoptosis in human HeLa cells assessed as increase caspase 3/7 activities at 100 uM after 24 hrs by FACS relative to control. In short, it runs like this:
as §4

Assay [12] relates to HeLa. The experiment in a line: Induction of apoptosis in human HeLa cells assessed as increase p53 expression at 100 uM after 3 hrs by FACS. In short, it runs like this: (§5)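 HeLa seeded at 5 × 10^5 cells/dish 48 h before, in DMEM with 10% FCS; medium renewed at 60% confluence, then 100 µM agent (0.1% DMSO final) for 0–24 h. Pooled floating and adherent cells fixed in 1% paraformaldehyde (15 min, 4 °C), permeabilized in 70% EtOH (30 min, 4 °C), then FITC-conjugated mouse anti-p53 mAb (1 h, 37 °C), PI/RNase counterstain; flow cytometry, % p53-positive cells; ≥3 experiments.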

The test system of assay [13] is HeLa. The experiment in a line: Induction of apoptosis in human HeLa cells assessed as increase p53 expression at 100 uM after 12 hrs by FACS. Summed up: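 Cells at 60% confluence were exposed to 100 µM for 0–24 h. Floating and adherent cells were fixed in 1% paraformaldehyde (15 min, 4 °C) and permeabilized in 70% EtOH. They were stained with FITC-anti-p53 monoclonal antibody for 1 h at 37 °C, then with PI/RNase. Flow cytometry gave the percentage of p53-positive cells.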

The test system of assay [14] is HeLa. The experiment in a line: Induction of apoptosis in human HeLa cells assessed as increase p53 expression at 100 uM after 24 hrs by FACS. In short, it runs like this: as §5
The test system of assay [15] is HeLa. The experiment in a line: Induction of apoptosis in human HeLa cells at 100 uM after 24 hrs by TUNEL assay. In short, it runs like this:
(§6)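 HeLa in DMEM/10% FCS, untreated or pretreated 1 h with listed inhibitor, then 100 µM agent (0.1% DMSO final) for 24 h. Pooled cells fixed in 1% paraformaldehyde (30 min, 4 °C), 70% EtOH (30 min, −20 °C); strand breaks labelled with TdT/fluorescein-BrdUTP (1 h, 37 °C), PI/RNase counterstain; flow cytometry, % apoptotic cells; ≥3 experiments.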

The test system of assay [16] is HeLa. The experiment in a line: Induction of apoptosis in human HeLa cells pretreated with 100 uM Boc-Asp(OMe)-fmk for 1 hr at 100 uM after 24 hrs by TUNEL assay. Summed up:
as §6

The test system of assay [17] is HeLa. The experiment in a line: Induction of apoptosis in human HeLa cells pretreated with 5 uM cyclosporin A for 1 hr at 100 uM after 24 hrs by TUNEL assay. In short, it runs like this: as §6
Assay [18] relates to HeLa. The experiment in a line: Induction of apoptosis in human HeLa cells pretreated with 10 uM pifithrin-alpha for 1 hr at 100 uM after 24 hrs by TUNEL assay. In short, it runs like this:
as §6

For assay [19], the system named is HeLa. The experiment in a line: Cell cycle arrest in human HeLa cells pretreated with 10 mM glutathione ethyl ester for 1 hr assessed as G2/M phase accumulation at 100 uM after 24 hrs by FACS. Summed up: (§7)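 HeLa cells pretreated for 1 h with the listed agent (10 mM GSH ethyl ester, 10 µM dexamethasone, 10 µM pifithrin, 100 µM Boc-Asp(OMe)-fmk or 5 µM cyclosporin A), then given 100 µM compound for 24 h. Cells fixed in PBS-MeOH, stained with PI/RNase and analysed by flow cytometry for DNA content. At least three experiments, one representative shown.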

Assay [20] relates to HeLa. The experiment in a line: Cell cycle arrest in human HeLa cells pretreated with 100 uM Boc-Asp(OMe)-fmk for 1 hr assessed as S phase accumulation at 100 uM after 24 hrs by FACS. In short, it runs like this: as §7
In assay [21] the test system is HeLa. The experiment in a line: Cell cycle arrest in human HeLa cells pretreated with 5 uM cyclosporin A for 1 hr assessed as S phase accumulation at 100 uM after 24 hrs by FACS. In short, it runs like this: as §7
Assay [22] relates to HeLa. The experiment in a line: Cell cycle arrest in human HeLa cells pretreated with 10 uM pifithrin-alpha for 1 hr assessed as G1 phase accumulation at 100 uM after 24 hrs by FACS. Summed up: as §7
Assay [23] deals with HeLa. The experiment in a line: Cell cycle arrest in human HeLa cells pretreated with 10 uM pifithrin-alpha for 1 hr assessed as subG1 phase accumulation at 100 uM after 24 hrs by FACS. In short, it runs like this:
as §7

Consider `CCCCCCCCCCCCC/C=C(/C(=O)OC)[C@@H](O)C(C)=O` [SECOKOTOMOLIDE A], for which the Activity is reported as 61.2% in assay [1]; 75% in assay [2]; 1.4% in [5]; 2.2% in assay [6]; 23% in assay [7]; 42.4% in assay [8]. The Activity stood at 0.5% in [12]; 2.3% in [13]; 28.8% in [14]; 72.3% in [15]; 39% in assay [16]; 54.5% in assay [17]. The Activity in assay [18] is recorded as 57.3%; in assay [19], 11.6%; in [20] it was 13.6%; in assay [21], 14.4%; in [22], 51.3%; in [23], 40.9%. In addition, the “fold change (FC)” value worked out at 3.4 in assay [3]; 3.9 in assay [4]; 3.5 in [9]; 9.9 in assay [10]; 1.7 in assay [11].

These data come from ChEMBL document CHEMBL1157968, “Chemical and cytotoxic constituents from the leaves of Cinnamomum kotoense” (2006).
